Experimental data published in ChEMBL document CHEMBL3525957, “Stereospecific metabolism of itraconazole by CYP3A4: dioxolane ring scission of azole antifungals” (Drug Metab Dispos, 2012).

Tests used:
Cytochrome P450 3A4 [1] = molecular target: T1, Cytochrome P450 3A4 (Homo sapiens, UniProt P08684); experiment: Drug metabolism of the compound assessed as CYP3A4 (unknown origin)-mediated 1-(2,4-dichlorophenyl)-2-(1H-1,2,4-triazol-1-yl)ethanone formation by LC/MS/MS analysis; assay type: ADME
Method in brief: (§1)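 kcat for M2 formation: trans isomers at 500 nM with CYP3A4 Supersomes (1 pmol) in KPi buffer. 5-min preincubation at 37°C, then NADPH (1 mM final) and 1-min reaction. M2 by LC-MS/MS, m/z 256.0>158.8, ITZ-d5 internal standard, standard curve 0.039–30 nM. kcat = product/time/pmol CYP3A4.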

Cytochrome P450 3A4 [2] = molecular target: T1, Cytochrome P450 3A4; experiment: Drug metabolism of the compound assessed as CYP3A4 (unknown origin)-mediated 1-sec-butyl-4-(4-(4-(4-(3-hydroxy-2-oxopropoxy)phenyl)piperazin-1-yl)phenyl)-1H-1,2,4-triazol-5(4H)-one by LC/MS/MS analysis; assay type: ADME
Cytochrome P450 3A4 [3] = molecular target: T1, Cytochrome P450 3A4; experiment: Drug metabolism of the compound assessed as CYP3A4 (unknown origin)-mediated 3-(4-(4-(4-(1-sec-butyl-5-oxo-1H-1,2,4-triazol-4(5H)-yl)phenyl)piperazin-1-yl)phenoxy)-2-hydroxypropanal by LC/MS/MS analysis; assay type: ADME
Cytochrome P450 3A4 [4] = molecular target: T1, Cytochrome P450 3A4; experiment: Drug metabolism of the compound assessed as CYP3A4 (unknown origin) coexpressing P450 reductase and cytochrome-b5-mediated 1-sec-butyl-4-(4-(4-(4-(3-hydroxy-2-oxopropoxy)phenyl)piperazin-1-yl)phenyl)-1H-1,2,4-triazol-5(4H)-one after 5 mins by LC/MS/MS analysis in presence of NADPH; assay type: ADME
Cytochrome P450 3A4 [5] = molecular target: T1, Cytochrome P450 3A4; experiment: Drug metabolism of the compound assessed as CYP3A4 (unknown origin) coexpressing P450 reductase and cytochrome-b5-mediated 3-(4-(4-(4-(1-sec-butyl-5-oxo-1H-1,2,4-triazol-4(5H)-yl)phenyl)piperazin-1-yl)phenoxy)-2-hydroxypropanal after 5 mins by LC/MS/MS analysis in presence of NADPH; assay type: ADME
Cytochrome P450 3A4 [6] = molecular target: T1, Cytochrome P450 3A4; experiment: Drug metabolism of the compound assessed as purified CYP3A4 (unknown origin)-mediated 1-sec-butyl-4-(4-(4-(4-(3-hydroxy-2-oxopropoxy)phenyl)piperazin-1-yl)phenyl)-1H-1,2,4-triazol-5(4H)-one by LC/MS/MS analysis in presence of NADPH; assay type: ADME
Cytochrome P450 3A4 [7] = molecular target: T1, Cytochrome P450 3A4; experiment: Drug metabolism of the compound assessed as purified CYP3A4 (unknown origin)-mediated 3-(4-(4-(4-(1-sec-butyl-5-oxo-1H-1,2,4-triazol-4(5H)-yl)phenyl)piperazin-1-yl)phenoxy)-2-hydroxypropanal by LC/MS/MS analysis in presence of NADPH; assay type: ADME
Cytochrome P450 3A4 [8] = molecular target: T1, Cytochrome P450 3A4; experiment: Drug metabolism of the compound assessed as CYP3A4 (unknown origin) coexpressing P450 reductase and cytochrome-b5-mediated 1-sec-butyl-4-(4-(4-(4-(2,3-dihydroxypropoxy)phenyl)piperazin-1-yl)phenyl)-1H-1,2,4-triazol-5(4H)-one formation after 3 mins by LC/MS/MS analysis; assay type: ADME; settings: 0.05 h
Cytochrome P450 3A4 [9] = molecular target: T1, Cytochrome P450 3A4; experiment: Drug metabolism of the compound assessed as reconstituted CYP3A4 (unknown origin)-mediated 1-(2,4-dichlorophenyl)-2-(1H-1,2,4-triazol-1-yl)ethanone formation at 500 nM after 5 mins by LC/MS analysis in presence of NADPH; assay type: ADME; settings: 0.5 µM
Cytochrome P450 3A4 [10] = molecular target: T1, Cytochrome P450 3A4; experiment: Drug metabolism of the compound assessed as CYP3A4 (unknown origin) coexpressing P450 reductase and cytochrome-b5-mediated 1-(2,4-dichlorophenyl)-2-(1H-1,2,4-triazol-1-yl)ethanone formation at 500 nM after 5 mins by LC/MS analysis in presence of NADPH; assay type: ADME; settings: 0.5 µM
Cytochrome P450 3A4 [11] = molecular target: T1, Cytochrome P450 3A4; experiment: Drug metabolism of the compound assessed as CYP3A4 (unknown origin) coexpressing P450 reductase and cytochrome-b5-mediated 1-(2,4-dichlorophenyl)-2-(1H-1,2,4-triazol-1-yl)ethanone formation by LC/MS/MS analysis; assay type: ADME; method in brief: as §1
Cytochrome P450 3A4 [12] = molecular target: T1, Cytochrome P450 3A4; experiment: Drug level of the compound assessed as CYP3A4 (unknown origin) coexpressing P450 reductase and cytochrome-b5-mediated metabolite formation treated with trans-ITZ by LC/MS/MS analysis; assay type: ADME
Cytochrome P450 3A4 [13] = molecular target: T1, Cytochrome P450 3A4; experiment: Drug level of the compound assessed as CYP3A4 (unknown origin)-mediated metabolite formation treated with cis-ITZ by LC/MS/MS analysis; assay type: ADME
Method in brief: (§2)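 Substrate incubated with CYP3A4 Supersomes (100 pmol) in KPi buffer at 37°C for 1 h, with and without NADPH, plus a no-enzyme control. Products by LC/Q-TOF MS, positive ESI, m/z 100–1500, cone 35 V, low-energy (6 eV) and ramped high-energy modes.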

Cytochrome P450 3A4 [14] = molecular target: T1, Cytochrome P450 3A4; experiment: Drug level of the compound assessed as CYP3A4 (unknown origin)-mediated metabolite formation treated with 3'-OH-ITZ by LC/MS/MS analysis; assay type: ADME; method in brief: as §2
Cytochrome P450 3A4 [15] = molecular target: T1, Cytochrome P450 3A4; experiment: Drug level of the compound assessed as CYP3A4 (unknown origin)-mediated metabolite formation treated with keto-ITZ by LC/MS/MS analysis; assay type: ADME; method in brief: as §2
Cytochrome P450 3A4 [16] = molecular target: T1, Cytochrome P450 3A4; experiment: Drug level of the compound assessed as CYP3A4 (unknown origin)-mediated metabolite formation treated with N-desalkyl-ITZ by LC/MS/MS analysis; assay type: ADME; method in brief: as §2
[17] = Drug metabolism in human assessed as 1-(2,4-dichlorophenyl)-2-(1H-1,2,4-triazol-1-yl)ethanone level in urine at 400 mg, po after 24 hrs by MS/MS analysis; assay type: ADME, organism-based; settings: in vivo
Method in brief: (§3)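 Six subjects (5 male, 1 female) received itraconazole 400 mg orally. Urine collected 24 h before dosing, 0–12 and 12–24 h after, then 24–48, 72–96 and 120–144 h, with volume recorded. 5 ml urine extracted with ethyl acetate. M2 measured by MS/MS at transition m/z 256>158.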

[18] = Drug metabolism in human assessed as 1-(2,4-dichlorophenyl)-2-(1H-1,2,4-triazol-1-yl)ethanone level in urine at 400 mg, po measured on day 2 by MS/MS analysis; assay type: ADME, organism-based; settings: in vivo; method in brief: as §3
[19] = Drug metabolism in human assessed as 1-(2,4-dichlorophenyl)-2-(1H-1,2,4-triazol-1-yl)ethanone level in urine at 400 mg, po measured on day 4 by MS/MS analysis; assay type: ADME, organism-based; settings: in vivo; method in brief: as §3
[20] = Drug metabolism in human assessed as 1-(2,4-dichlorophenyl)-2-(1H-1,2,4-triazol-1-yl)ethanone level in urine at 400 mg, po measured on day 7 by MS/MS analysis; assay type: ADME, organism-based; settings: in vivo; method in brief: as §3
CYP3A4 = CYP3A4 (Homo sapiens, UniProt P08684); experiment: Inhibition of CYP3A4 in human liver microsomes using midazolam as substrates at 15 uM after 5 mins by LC/MS analysis in presence of NADPH; assay type: ADME; settings: probe midazolam
CYP3A4, sequence (P08684 whole entry): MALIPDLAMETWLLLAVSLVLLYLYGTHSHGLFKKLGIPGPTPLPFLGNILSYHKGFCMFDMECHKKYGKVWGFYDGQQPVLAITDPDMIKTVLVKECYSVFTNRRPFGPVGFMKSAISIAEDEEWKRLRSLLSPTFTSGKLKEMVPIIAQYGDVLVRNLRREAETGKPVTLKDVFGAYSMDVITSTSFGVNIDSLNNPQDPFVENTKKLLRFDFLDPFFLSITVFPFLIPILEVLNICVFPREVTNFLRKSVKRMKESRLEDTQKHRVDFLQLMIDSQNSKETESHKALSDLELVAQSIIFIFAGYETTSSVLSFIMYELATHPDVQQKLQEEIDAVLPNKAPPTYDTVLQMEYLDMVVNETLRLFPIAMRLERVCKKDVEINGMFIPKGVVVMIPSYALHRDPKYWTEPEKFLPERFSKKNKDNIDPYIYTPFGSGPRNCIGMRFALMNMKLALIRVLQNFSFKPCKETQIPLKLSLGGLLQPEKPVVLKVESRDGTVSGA

Cytochrome P450 3A4 [21] = molecular target: T1, Cytochrome P450 3A4; experiment: Inhibition of CYP3A4 in human liver microsomes using midazolam as substrates after 5 mins by LC/MS analysis in presence of NADPH; assay type: ADME
Method in brief: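 Pooled HLM (0.025 mg/ml, CYP3A5*3/*3) with midazolam 1 μM in KPi. Inhibitor range 5–1000 nM for trans isomers. 5-min preincubation at 37°C, then NADPH 1 mM final, run for 2 min. Stopped with ethyl acetate, d4-1'-OH-MDZ added as internal standard. IC50 from fit of remaining-activity equation.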

Cytochrome P450 3A4 [22] = molecular target: T1, Cytochrome P450 3A4; experiment: Binding affinity to purified CYP3A4 (unknown origin) coexpressing P450 reductase and cytochrome-b5 by UV-Vis spectrophotometry; assay type: ADME; settings: read-out: Ks
Cytochrome P450 3A4 [23] = molecular target: T1, Cytochrome P450 3A4; experiment: Drug metabolism of the compound assessed as CYP3A4 (unknown origin) coexpressing P450 reductase and cytochrome-b5-mediated 1-sec-butyl-4-(4-(4-(4-(2,3-dihydroxypropoxy)phenyl)piperazin-1-yl)phenyl)-1H-1,2,4-triazol-5(4H)-one formation after 1 hr by LC/MS/MS analysis; assay type: ADME
Cytochrome P450 3A4 [24] = molecular target: T1, Cytochrome P450 3A4; experiment: Drug level of the compound assessed as CYP3A4 (unknown origin) coexpressing P450 reductase and cytochrome-b5-mediated metabolite formation treated with trans-(2S,4S,2'S)-ITZ by LC/MS/MS analysis; assay type: ADME
Cytochrome P450 3A4 [25] = molecular target: T1, Cytochrome P450 3A4; experiment: Drug level of the compound assessed as purified CYP3A4 (unknown origin)-mediated metabolite formation treated with trans-(2S,4S,2'S)-ITZ by LC/MS/MS analysis; assay type: ADME

T1 sequence (P08684 whole entry): as above

CC[C@H](C)n1ncn(-c2ccc(N3CCN(c4ccc(OC[C@@H]5CO[C@@](Cn6cncn6)(c6ccc(Cl)cc6Cl)O5)cc4)CC3)cc2)c1=O
Drug metabolism (Cytochrome P450 3A4 [1]): metabolite_detected | Drug metabolism (Cytochrome P450 3A4 [2]): metabolite_detected | Drug metabolism (Cytochrome P450 3A4 [3]): metabolite_detected

CC[C@H](C)n1ncn(-c2ccc(N3CCN(c4ccc(OC[C@H]5CO[C@](Cn6cncn6)(c6ccc(Cl)cc6Cl)O5)cc4)CC3)cc2)c1=O
Drug metabolism (Cytochrome P450 3A4 [1]): metabolite_detected | Drug metabolism (Cytochrome P450 3A4 [2]): metabolite_detected | Drug metabolism (Cytochrome P450 3A4 [3]): metabolite_detected

CC[C@@H](C)n1ncn(-c2ccc(N3CCN(c4ccc(OC[C@H]5CO[C@](Cn6cncn6)(c6ccc(Cl)cc6Cl)O5)cc4)CC3)cc2)c1=O
Drug metabolism (Cytochrome P450 3A4 [1]): metabolite_detected | Drug metabolism (Cytochrome P450 3A4 [2]): metabolite_detected | Drug metabolism (Cytochrome P450 3A4 [3]): metabolite_detected

CC[C@H](C)n1ncn(-c2ccc(N3CCN(c4ccc(OC[C@H]5CO[C@@](Cn6cncn6)(c6ccc(Cl)cc6Cl)O5)cc4)CC3)cc2)c1=O
Drug metabolism (Cytochrome P450 3A4 [4]): metabolite_detected | Drug metabolism (Cytochrome P450 3A4 [5]): metabolite_detected | Drug metabolism (Cytochrome P450 3A4 [6]): metabolite_detected | Drug metabolism (Cytochrome P450 3A4 [7]): metabolite_detected | Drug metabolism (Cytochrome P450 3A4 [8]): metabolite_detected | Kcat (Cytochrome P450 3A4 [9]): 0.0042 s⁻¹ | Kcat (Cytochrome P450 3A4 [10]): 0.0198 s⁻¹

CC[C@@H](C)n1ncn(-c2ccc(N3CCN(c4ccc(OC[C@H]5CO[C@@](Cn6cncn6)(c6ccc(Cl)cc6Cl)O5)cc4)CC3)cc2)c1=O
Kcat (Cytochrome P450 3A4 [9]): 0.0041 s⁻¹ | Kcat (Cytochrome P450 3A4 [10]): 0.0183 s⁻¹

CC[C@H](C)n1ncn(-c2ccc(N3CCN(c4ccc(OC[C@@H]5CO[C@](Cn6cncn6)(c6ccc(Cl)cc6Cl)O5)cc4)CC3)cc2)c1=O
Kcat (Cytochrome P450 3A4 [9]): 0.0038 s⁻¹ | Kcat (Cytochrome P450 3A4 [10]): 0.0214 s⁻¹

CC[C@@H](C)n1ncn(-c2ccc(N3CCN(c4ccc(OC[C@@H]5CO[C@](Cn6cncn6)(c6ccc(Cl)cc6Cl)O5)cc4)CC3)cc2)c1=O
Kcat (Cytochrome P450 3A4 [9]): 0.0032 s⁻¹ | Kcat (Cytochrome P450 3A4 [10]): 0.0159 s⁻¹

O=C(Cn1cncn1)c1ccc(Cl)cc1Cl
Drug metabolism (Cytochrome P450 3A4 [11]): metabolite_detected | Drug metabolism (Cytochrome P450 3A4 [12]): metabolite_detected | Drug metabolism (Cytochrome P450 3A4 [13]): metabolite_detected | Drug metabolism (Cytochrome P450 3A4 [14]): metabolite_detected | Drug metabolism (Cytochrome P450 3A4 [15]): metabolite_detected | Drug metabolism (Cytochrome P450 3A4 [16]): metabolite_detected | Drug metabolism [17]: 1114 ng | Drug metabolism [18]: 429 ng | Drug metabolism [19]: 319 ng | Drug metabolism [20]: 87 ng | inhibition at 5 min, 15 µM (CYP3A4): < 50% | IC50 (Cytochrome P450 3A4 [21]): > 15 µM | Kd (Cytochrome P450 3A4 [22]): 12.8 µM | Drug metabolism (Cytochrome P450 3A4 [23]): metabolite_detected

CCC(C)n1ncn(-c2ccc(N3CCN(c4ccc(OCC(O)C=O)cc4)CC3)cc2)c1=O (centres undefined)
Drug metabolism (Cytochrome P450 3A4 [24]): metabolite_detected | Drug metabolism (Cytochrome P450 3A4 [25]): metabolite_detected | Drug metabolism (Cytochrome P450 3A4 [13]): metabolite_detected

CCC(C)n1ncn(-c2ccc(N3CCN(c4ccc(OCC(=O)CO)cc4)CC3)cc2)c1=O (centres undefined)
Drug metabolism (Cytochrome P450 3A4 [24]): metabolite_detected | Drug metabolism (Cytochrome P450 3A4 [25]): metabolite_detected | Drug metabolism (Cytochrome P450 3A4 [13]): metabolite_detected

CCC(C)n1ncn(-c2ccc(N3CCN(c4ccc(OCC(O)CO)cc4)CC3)cc2)c1=O (centres undefined)
Drug metabolism (Cytochrome P450 3A4 [11]): metabolite_detected | Drug metabolism (Cytochrome P450 3A4 [12]): metabolite_detected | Drug metabolism (Cytochrome P450 3A4 [25]): metabolite_not_detected | Drug metabolism (Cytochrome P450 3A4 [23]): metabolite_detected

CC[C@@H](C)n1ncn(-c2ccc(N3CCN(c4ccc(OC[C@@H]5CO[C@@](Cn6cncn6)(c6ccc(Cl)cc6Cl)O5)cc4)CC3)cc2)c1=O
Drug metabolism (Cytochrome P450 3A4 [1]): metabolite_detected | Drug metabolism (Cytochrome P450 3A4 [2]): metabolite_detected | Drug metabolism (Cytochrome P450 3A4 [3]): metabolite_detected
